Results taken from ChEMBL document CHEMBL5226372, “Tuaimenals B-H, Merosesquiterpenes from the Irish Deep-Sea Soft Coral Duva florida with Bioactivity against Cervical Cancer Cell Lines” (J Nat Prod, 2023).
Calls of active or inactive are those of the source. No cut-off for these calls is given here.

Columns and labels:
Enterococcus faecium = test: Antibacterial activity against Enterococcus faecium; type: functional, organism-based
[1] = tested on: Mycobacterium tuberculosis; test: Antibacterial activity against Mycobacterium tuberculosis; type: functional, organism-based
Pseudomonas aeruginosa = test: Antibacterial activity against Pseudomonas aeruginosa; type: functional, organism-based
C-33-A [2] = test: Antiproliferative activity against HPV-negative human C-33-A cells assessed as inhibition of cell growth incubated for 48 hrs by WST-1 assay; type: functional, cell-based
Method in brief: (§1)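 CaSki cells (RPMI 1640) and C33A cells (DMEM), passage <10, kept at 37 °C in 5% CO2. Cells were seeded at 1000–3000 per well to reach 50% confluency, then treated 48 h with serial dilutions from 200 to 2 μM in DMSO (N = 3). WST-1 was read after 2 h at 450/600 nm. Absorbances were normalized and EC50 came from nonlinear regression.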

Enterobacter sp. = test: Antibacterial activity against Enterobacter sp.; type: functional, organism-based
Staphylococcus aureus = test: Antibacterial activity against Staphylococcus aureus; type: functional, organism-based
Ca-Ski [3] = test: Antiproliferative activity against HPV-positive human Ca-Ski cells assessed as inhibition of cell growth incubated for 48 hrs by WST-1 assay; type: functional, cell-based
Method in brief: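 CaSki cells were grown in RPMI 1640 with 10% FBS, kept below passage 10, at 37 °C and 5% CO2. They were seeded at 1000–3000 cells/well (about 50% confluence) and treated with 12 serial dilutions from 200 to 2 μM in DMSO (N = 3), with DMSO and 50 μM etoposide controls. After 48 h, 2 h WST-1 was read at 450/600 nm, normalized, and fitted by nonlinear regression.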

Klebsiella pneumoniae = test: Antibacterial activity against Klebsiella pneumoniae; type: functional, organism-based
Acinetobacter baumannii = test: Antibacterial activity against Acinetobacter baumannii; type: functional, organism-based
Candida = test: Antifungal activity against Candida; type: functional, organism-based
Human orthopneumovirus = test: Antiviral activity against human respiratory syncytial virus; type: functional, organism-based
Ca-Ski [4] = test: Antiproliferative activity against HPV-positive human Ca-Ski cells assessed as inhibition of cell growth at 50 uM incubated for 48 hrs by WST-1 assay; type: functional, cell-based
C-33-A [5] = test: Antiproliferative activity against HPV-negative human C-33-A cells assessed as inhibition of cell growth at 50 uM incubated for 48 hrs by WST-1 assay; type: functional, cell-based
Method in brief: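 C33A cells in DMEM, seeded at 1000–3000 per well and exposed to 50 μM etoposide as the positive control alongside a DMSO negative control (N = 3). Proliferation was read by WST-1 after 48 h treatment plus 2 h reagent incubation, at 450/600 nm. End-point absorbances were normalized.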

[6] = Selectivity ratio of EC50 for antiproliferative activity against HPV-positive human Ca-Ski cells to EC50 for antiproliferative activity against HPV-negative human C-33-A cells; type: functional; method in brief: as §1

| SMILES | Activity (Enterococcus faecium) | Activity [1] | Activity (Pseudomonas aeruginosa) | EC50 (C-33-A [2]) | Activity (Enterobacter sp.) | Activity (Staphylococcus aureus) | EC50 (Ca-Ski [3]) | Activity (Klebsiella pneumoniae) | Activity (Acinetobacter baumannii) | Activity (Candida) | Activity (Human orthopneumovirus) | Activity (Ca-Ski [4]) | Activity (C-33-A [5]) | Ratio EC50 [6] |
| --- | --- | --- | --- | --- | --- | --- | --- | --- | --- | --- | --- | --- | --- | --- |
| CC(=O)Oc1cc(C)c(O)c2c1C=CC(C)(CC/C=C(\C)CCC=C(C)C)O2 (stereo not drawn) | inactive | inactive | inactive | 14 µM | inactive | inactive | 25 µM | inactive | inactive | inactive | inactive |  |  |  |
| COc1cc([C@@H]2c3cc4c(cc3[C@@H](O[C@@H]3O[C@@H]5CO[C@@H](C)O[C@H]5[C@H](O)[C@H]3O)[C@H]3COC(=O)[C@H]23)OCO4)cc(OC)c1O |  |  |  |  |  |  |  |  |  |  |  | Active | Active |  |
| COc1cc(C)c(O)c2c1C=CC(C)(CC/C=C(\C)CCCC(C)(C)O)O2 (stereo not drawn) | inactive | inactive | inactive | 38 µM | inactive | inactive | 41 µM | inactive | inactive | inactive | inactive |  |  |  |
| COc1cc(C)c(O)c2c1C=CC(C)(CC/C=C(\C)CCCC(C)(C)OC(C)=O)O2 (stereo not drawn) | inactive | inactive | inactive | 0.04 µM | inactive | inactive | 20 µM | inactive | inactive | inactive | inactive |  |  | 500 |
| CC(C)=CCC/C(C)=C/CCC1(C)C=Cc2c(C=O)c(O)c(C)c(O)c2O1 (stereo not drawn) | inactive | inactive | inactive | 58 µM | inactive | inactive | 46 µM | inactive | inactive | inactive | inactive |  |  |  |
| CC(C)=CCC/C(C)=C/CC/C(C)=C/Cc1c(O)c(O)c(C)c(O)c1C=O | inactive | inactive | inactive | 14 µM | inactive | inactive | 23 µM | inactive | inactive | inactive | inactive |  |  |  |
